This is a sample that favours compounds with a hit; in the whole collection about 2.4% have one here.
MC4R barr agon: activates human MC4R beta-arrestin recruitment | P32245 | U2OS MC4R beta-arrestin complementation, luminescence; percent of melanotan II response, DMSO zero | activation, % at 8.9 µM | actives 0.98% (n = 360,000);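 active = activation above a per-plate cutoff, the mean activation of sample wells on that plate plus 3 SD, cut at about 8% in these data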
Target sequence (P32245 whole entry, looked up): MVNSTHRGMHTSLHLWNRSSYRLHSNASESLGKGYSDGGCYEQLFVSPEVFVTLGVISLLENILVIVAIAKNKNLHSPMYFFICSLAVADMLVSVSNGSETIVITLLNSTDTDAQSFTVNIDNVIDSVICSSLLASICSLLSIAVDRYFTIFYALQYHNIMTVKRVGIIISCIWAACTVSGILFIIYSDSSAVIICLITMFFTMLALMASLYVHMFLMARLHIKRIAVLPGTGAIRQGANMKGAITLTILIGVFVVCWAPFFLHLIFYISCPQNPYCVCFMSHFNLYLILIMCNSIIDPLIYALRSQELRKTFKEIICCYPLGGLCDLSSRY
MOR-DOR inv ag: inverse agonists of human mu-delta opioid receptor heterodimerization; AID 504357; cell-based MOR-DOR heterodimer luminescence, inverse agonism; P35372+P41143; actives 0.21% (n = 340,000); inhibition, % at 9.3 µM; in the data active = inhibition above about 22%, passing the limit was not always enough
MOR-DOR ag: agonists of human mu-delta opioid receptor heterodimerization; actives 0.3% (n = 340,000); activation, % at 9.3 µM; cells, OPRM1-OPRD1 heterodimerization, luminescence; AID 504326; P35372+P41143; in the data active = activation above about 18%
HTR5A ag ctr: activates human HTR5A in OPRM1-OPRD1 agonist counter-screen; P47898; HTR5A agonist assay, luminescence, cell-based; activation, % at 9.3 µM; actives 0.61% (n = 340,000); in the data active = activation mostly above about 9.5%, no sharp cut-off; inactive = mostly below about 7.6%
MC4R antagonist: antagonists of human melanocortin 4 receptor (MC4R) | MC4R-expressing cells, MTII-stimulated cAMP, LANCE TR-FRET | P32245 | AID 540295 | inhibition, % at 6.5 µM | actives 0.48% (n = 360,000);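 active = inhibition above its plate's cutoff, the mean of tested wells on that plate plus 3 SD, cut at about 29% in these data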
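Material – human MC4R-expressing U2OS cells · Repeats – no replicates · Detection – TR-FRET with Eu-cAMP and labeled anti-cAMP, 671 nm · Times – compound 30 min, challenge 1 h, detection 1 h · Compound – single nominal compound dose of 6.5 µM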
HTR5A inv ctr: HTR5A inverse agonism, opioid heterodimer counter-screen. P47898. HTR5A cell line, luminescence. inhibition, % at 9.3 µM. actives 0.083% (n = 340,000); in the data active = inhibition mostly above about 23%, no sharp cut-off; inactive = mostly below about 18%
Of the large screens only hits and unclear results are named; the others gave an inactive call.

Cc1ccc(-n2[nH]c(C)c(C=Nc3ccc4[nH]c(=O)[nH]c4c3)c2=O)cc1C	MC4R barr agon 16, MOR-DOR ag 25, HTR5A ag ctr 22
CC(C)c1ccc(OCC(=O)NNC(=S)NC(=O)c2cccs2)c(Br)c1	HTR5A ag ctr 12
Cn1c(CN2CCCCC2)nc2cc(NC(=O)c3ccc(F)cc3)ccc21	HTR5A ag ctr 9.2
NC(=O)C1CCN(Cc2nc3cc(C(F)(F)F)ccc3c(=O)[nH]2)CC1	none
CN(C)c1nc(-c2ccccn2)nnc1-c1ccccc1	none
OC12CC3C[C@H](C1)C(N1CCOCC1)[C@@H](C3)C2 (stereo partly drawn)	HTR5A ag ctr 10
C#CCCOC(=O)N1C2=NC(C(=O)OC)=C(C(=O)OC)[C@@H]3N(C)c4ccccc4[C@]23C[C@H]1CO	none
Cc1nc2nc(SCC(N)=O)[nH]c2cc1Br	none
CN1CCN(CCCNC(=O)c2ccc(/C=C3\Sc4ccccc4N(Cc4ccccc4F)C3=O)cc2)CC1	MC4R barr agon 8.9
O=C(NCc1nnc(SCC(=O)N2CCCCCC2)o1)c1ccco1	HTR5A ag ctr 11
NC(CO)c1csc(Nc2ccc(C(F)(F)F)cn2)n1 (stereo not drawn)	none (no result: MOR-DOR inv ag, MOR-DOR ag, HTR5A ag ctr, HTR5A inv ctr)
Oc1ccccc1Nc1nc(NCC2CCCO2)c2ccccc2n1 (stereo not drawn)	none
CC(=O)c1ccc2oc3ccccc3c(=O)c2c1	none
CCOC(=O)Cn1nc(-c2ccccc2)c(-c2ccccc2)nc1=O	none
O=C(c1cc2ccccc2o1)N1CCN(Cc2ccc3c(c2)OCO3)CC1	HTR5A ag ctr 11.2
CC(C)(C)NC(=O)NC(=O)COC(=O)CNS(=O)(=O)/C=C/c1ccccc1	none
O=Nc1c(O)n(Cc2c(Cl)cccc2Cl)c2ccccc12	MC4R barr agon 8.4
O=C(CN1c2cccc3cccc(c23)S1(=O)=O)Nc1ccccc1Br	none
COc1ccc(NC(=O)COc2ccc(C(=O)OCC(=O)N(C(C)C)C(C)C)cc2OC)cc1	none
O=C(COC(=O)COc1cccc(C(F)(F)F)c1)NC(=O)NC1CCCCC1	MC4R barr agon 8.7
CCOc1ccccc1NS(=O)(=O)c1ccc(OC)c(OC)c1	none
CCc1ccccc1NS(=O)(=O)c1ccc(OC)c2ncccc12	HTR5A ag ctr 9.2
CCCCCCSc1ccc([C@@H]2[C@@H]3C(=O)N(C)C(=O)[C@@H]3[C@]3(C(=O)OC)CCCCN23)cc1	none
CCCN(CC(=O)Nc1ccccc1C)C(=O)COc1c(C)cccc1C	none
CCCC(=O)C1=C(O)C(C(=O)OC)C(C)(C)CC1=Nc1cccc2ccccc12 (stereo not drawn)	HTR5A ag ctr 10
CSc1ccc(C(O)c2ncc(-c3ccccc3F)[nH]2)cc1 (stereo not drawn)	none (no result: MOR-DOR inv ag, MOR-DOR ag, HTR5A ag ctr, HTR5A inv ctr)
O=C(COC(=O)c1ccc2c(=O)n3c(nc2c1)CCC3)Nc1ccccc1F	HTR5A ag ctr 11
CCN(CC)c1ccc(/C=N/N2CCN(Cc3ccc(Cl)cc3)CC2)c(O)c1	HTR5A ag ctr 13
NC(c1csc(Nc2ccc(C(F)(F)F)cn2)n1)C1CCCCC1 (stereo not drawn)	MC4R barr agon 8.9 (no result: MOR-DOR inv ag, MOR-DOR ag, HTR5A ag ctr, HTR5A inv ctr)
Cc1c(NC(=O)c2ccc3c(c2)C(=O)N(CC2CCCO2)C3=O)cccc1C(=O)O (stereo not drawn)	HTR5A ag ctr 10
Cc1ccc(S(=O)(=O)NC(C)(C)CN2CCC(Cc3ccccc3)CC2)cc1	MC4R barr agon 8.4
CC(C)(C)OC(=O)C[C@@H]1C/C=C\C[C@@H](CC(=O)N(CCO)Cc2ccccc2)C(=O)NC[C@H](c2ccccc2)OC1=O	HTR5A ag ctr 11.6
Cc1cc(S(=O)(=O)NCc2ccncc2)c(C)cc1Br	none
Cc1ccc(S(=O)(=O)N2CCC(=O)N(CCOCc3cccc(Cl)c3)CC2)cc1	none
Cc1ccc(C(=O)Nc2ccc([N+](=O)[O-])cn2)o1	none
Cc1ccc(CN2CCN(Cc3ccccc3C(F)(F)F)CC2)cc1	none
S=c1[nH]c2ccccc2n2cccc12	none
CCC(C(=O)NCCCN1CC(C)CC(C)C1)n1nc(C)c2sc3ccccc3c2c1=O (stereo not drawn)	none
COc1ccc(C2/C(=C(\O)c3ccc4c(c3)OCCO4)C(=O)C(=O)N2CCCn2ccnc2)cc1 (stereo not drawn)	HTR5A ag ctr 11
COc1cc(OC)c(OC)cc1CNCC1COc2ccccc2O1 (stereo not drawn)	none

Screening results as filed in PubChem.
